Broadly, the IC50 is the concentration at which inhibition is half-maximal.

Each structure is given as a SMILES string.

Results on four compounds are retold here after paper PMC2828495 (Bioorganic & medicinal chemistry, 2010).

The test system of data set [1] is leaky mutant NR698. Description: Antimicrobial test. It counts as cell-based, E. coli. The conditions noted are these: Figure 8. An outline of the steps:
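E. coli NR698 (MC4100 imp4213), a strain with increased outer-membrane permeability. Log-phase cells at OD600 ~0.5 to 1.0 were diluted to OD600 0.05 and test compound (dissolved in DMSO) was added. Cultures containing 5% DMSO final were shaken at 37 °C, 1050 rpm, for 10 to 12 h. MIC was then determined.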

For data set [2], the target named is EcSecA (Escherichia coli, UniProt P10408). Kind of data set: Whole EcSecA ATPase inhibition. In kind it is biochemical, E. coli. In short, it runs like this:
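Full-length E. coli SecA was over-expressed from pT7-SecA and purified. Each reaction held 5 µg SecA, 2 mM ATP, 50 mM Tris-HCl pH 7.6, 20 mM KCl, 20 mM NH4Cl, 1 mM DTT, 2 mM Mg(OAc)2 and 10% DMSO, run at 40 °C for 40 min. Malachite green, then 34% citric acid, was added; after 40 min at room temperature A660 gave Pi. Activity was expressed as % of no-compound control, at least in triplicate, with IC50 from inhibition curves.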

The subject of data set [3] is wild type E. coli strain MC4100. Kind of data set: Antimicrobial test. In kind it is cell-based. The conditions noted are these: Figure 8.
Data set [4] is described as follows: Solubility observation in the inhibition assay. The conditions noted are these: when approaching 100 µM. It counts as physicochemical.
For data set [5], the target named is EcN68 SecA (Escherichia coli, UniProt P10408). Kind of data set: EcN68 SecA ATPase inhibition. It counts as biochemical, E. coli.
Chain of EcN68 SecA (P10408 1-610): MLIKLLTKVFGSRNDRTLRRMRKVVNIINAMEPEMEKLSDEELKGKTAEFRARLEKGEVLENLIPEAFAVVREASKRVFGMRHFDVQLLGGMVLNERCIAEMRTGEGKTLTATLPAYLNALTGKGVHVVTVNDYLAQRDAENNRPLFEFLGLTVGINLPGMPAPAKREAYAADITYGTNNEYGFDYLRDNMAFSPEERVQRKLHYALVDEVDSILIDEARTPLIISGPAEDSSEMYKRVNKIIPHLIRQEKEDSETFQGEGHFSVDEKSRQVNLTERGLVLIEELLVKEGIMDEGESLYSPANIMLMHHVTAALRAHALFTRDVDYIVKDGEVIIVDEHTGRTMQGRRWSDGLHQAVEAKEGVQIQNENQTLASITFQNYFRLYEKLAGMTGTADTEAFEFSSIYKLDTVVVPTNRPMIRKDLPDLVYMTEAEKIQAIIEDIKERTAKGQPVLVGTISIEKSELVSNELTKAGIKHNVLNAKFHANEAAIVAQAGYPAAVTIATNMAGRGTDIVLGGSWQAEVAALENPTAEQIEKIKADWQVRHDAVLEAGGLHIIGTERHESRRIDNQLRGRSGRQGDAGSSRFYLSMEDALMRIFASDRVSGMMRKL

Chain of EcSecA (P10408 whole entry): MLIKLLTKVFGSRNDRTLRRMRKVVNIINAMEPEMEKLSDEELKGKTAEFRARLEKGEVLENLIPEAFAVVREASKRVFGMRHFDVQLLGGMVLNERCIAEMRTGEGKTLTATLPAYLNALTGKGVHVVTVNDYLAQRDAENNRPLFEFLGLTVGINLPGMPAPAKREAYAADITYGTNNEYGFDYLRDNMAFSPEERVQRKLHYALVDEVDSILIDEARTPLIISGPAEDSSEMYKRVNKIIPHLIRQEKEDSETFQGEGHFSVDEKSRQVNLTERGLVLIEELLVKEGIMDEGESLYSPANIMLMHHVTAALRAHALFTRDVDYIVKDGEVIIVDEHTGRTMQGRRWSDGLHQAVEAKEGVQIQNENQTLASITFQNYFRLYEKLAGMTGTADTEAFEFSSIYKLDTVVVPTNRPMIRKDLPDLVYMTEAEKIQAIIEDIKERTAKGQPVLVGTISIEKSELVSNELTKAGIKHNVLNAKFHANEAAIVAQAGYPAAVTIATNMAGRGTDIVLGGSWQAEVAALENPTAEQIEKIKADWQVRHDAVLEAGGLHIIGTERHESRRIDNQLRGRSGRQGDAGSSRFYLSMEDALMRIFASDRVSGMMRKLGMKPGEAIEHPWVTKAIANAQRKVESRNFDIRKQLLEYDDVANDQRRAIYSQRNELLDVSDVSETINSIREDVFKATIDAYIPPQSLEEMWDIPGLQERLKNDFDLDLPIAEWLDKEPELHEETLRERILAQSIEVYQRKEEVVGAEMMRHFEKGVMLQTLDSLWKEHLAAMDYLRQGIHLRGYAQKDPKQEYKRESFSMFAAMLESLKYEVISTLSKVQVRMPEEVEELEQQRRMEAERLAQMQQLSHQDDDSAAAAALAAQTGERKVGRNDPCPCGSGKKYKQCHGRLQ

`N#Cc1c(-c2ccc(-c3ccccc3)cc2)nc(SCc2ccccc2)[nH]c1=O` [17h, S-Benzyl-5-cyano-6-(biphenyl-4-yl)-2-thiouracil]: the “antimicrobial activity (MIC) against NR698” value in data set [1] is given as “most potent inhibition effects”. Moreover, the half-maximal inhibitory concentration (IC50) in data set [2] was found to be 60 µM. Further, in data set [3], the “antimicrobial activity (MIC) against MC4100” value is “neither 17h nor 16h exhibited inhibition effects”.

Consider `Cc1onc(-c2c(F)cccc2Cl)c1C(=O)Nc1ccc(Sc2ccccc2)nc1Sc1ccccc1` [compound 1], for which, in data set [4], the solubility result is on record as “started having solubility problems when approaching 100 µM”.

Regarding `N#Cc1c(-c2ccc(-c3ccccc3)cc2)nc(SCc2ccc(CSC3=NC(=O)C(C#N)C(c4ccc(-c5ccccc5)cc4)=N3)cc2)[nH]c1=O` (stereo not drawn) [16h, 2,2'-(α,α’-Xylene)bis(sulfanediyl)bis-(6-(biphenyl-4-yl)-5-cyano-4-oxopyrimidine)], the “antimicrobial activity (MIC) against NR698” value in data set [1] is “did not exhibit significantly antimicrobial activities”. Moreover, in data set [5], 2 µM corresponded to half-maximal inhibition (IC50) and the “fold more potent than the hit compound(s)” value was 50 fold. Also, in data set [3], the “antimicrobial activity (MIC) against MC4100” value is reported as “neither 17h nor 16h exhibited inhibition effects”.

In the case of `N#Cc1c(-c2ccc(Br)cc2)nc(SCc2ccc(CSC3=NC(=O)C(C#N)C(c4ccc(Br)cc4)=N3)cc2)[nH]c1=O` (stereo not drawn) [16g, 2,2'-(α,α’-Xylene)bis(sulfanediyl)bis-(6-(4-bromophenyl)-5-cyano-4-oxopyrimidine)], in data set [5], the “fold more potent than the hit compound(s)” value was 50 fold.
